{"source": "ChEMBL document CHEMBL1155040", "about": "“Potency and selectivity of trifluoroacetylimino and pyrazinoylimino nicotinic insecticides and their fit at a unique binding site niche” (J Med Chem, 2008)", "key": {"Musca domestica [1]": {"system": "Musca domestica", "experiment": "Insecticidal activity against intrathoracically dosed houseflies at >10 um/g", "format": "functional", "procedure,_shortened": "(§1)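 Adult female houseflies were dosed by intrathoracic injection or topical application, either without or with topical pretreatment with the P450 inhibitor synergist O-propyl O-(2-propynyl)phenylphosphonate (100 µg/g) before the test chemical. Where no LD50 was obtained, percent mortality at the indicated dose is given.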"}, "[2]": {"experiment": "(§2) Displacement of [3H]IMI from nAChR in Drosophila brain", "procedure,_shortened": "(§3)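 IC50 (nM, ± SD) for displacing [³H]IMI binding to native nAChR from Drosophila brain.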"}, "Drosophila": {"system": "Drosophila", "experiment": "as §2", "conditions": "concentration not given here", "procedure,_shortened": "as §3"}, "Musca domestica [3]": {"system": "Musca domestica", "experiment": "Insecticidal activity against houseflies", "format": "functional", "procedure,_shortened": "as §1"}, "[4]": {"experiment": "Toxicity in ip dosed Swiss Webster mouse", "format": "organism-based", "conditions": "in vivo", "procedure,_shortened": "(§4)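 Male albino Swiss-Webster mice (25-30 g) were dosed intraperitoneally. Results are LD50 in mg/kg, or percent lethality at the indicated dose, which was the maximum allowed by solubility in the vehicle.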"}, "[5]": {"target": "Neuronal acetylcholine receptor subunit alpha-4 (Gallus gallus, UniProt P09482+P09484)", "sequence (P09482 whole entry, one chain of several)": "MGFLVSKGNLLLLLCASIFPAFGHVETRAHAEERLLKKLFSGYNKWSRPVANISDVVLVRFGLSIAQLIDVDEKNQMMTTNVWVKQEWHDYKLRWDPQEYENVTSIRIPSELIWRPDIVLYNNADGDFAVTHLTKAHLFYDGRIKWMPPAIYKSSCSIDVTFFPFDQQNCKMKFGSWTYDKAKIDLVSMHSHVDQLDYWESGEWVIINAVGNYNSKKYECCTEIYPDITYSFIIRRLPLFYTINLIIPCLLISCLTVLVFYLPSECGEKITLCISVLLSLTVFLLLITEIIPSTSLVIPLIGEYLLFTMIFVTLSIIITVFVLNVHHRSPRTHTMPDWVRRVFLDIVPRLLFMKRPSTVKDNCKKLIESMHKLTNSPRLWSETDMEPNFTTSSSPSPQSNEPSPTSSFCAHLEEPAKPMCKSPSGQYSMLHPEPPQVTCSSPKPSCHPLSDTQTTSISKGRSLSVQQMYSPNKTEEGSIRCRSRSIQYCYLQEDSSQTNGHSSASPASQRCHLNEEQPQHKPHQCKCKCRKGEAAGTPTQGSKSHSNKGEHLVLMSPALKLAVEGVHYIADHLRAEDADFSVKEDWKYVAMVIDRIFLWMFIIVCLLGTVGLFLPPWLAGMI", "experiment": "Displacement of [3H]nicotine from chick alpha4beta2 nAChR", "procedure,_shortened": "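Radioligand displacement used [³H]nicotine with chick α4β2 nAChR. Values are IC50 ± SD in nM.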"}, "[6]": {"experiment": "Displacement of [3H]IMI from peach-potato aphid alpha2/rat beta2 nAChR hybrid recombinant receptor"}, "[7]": {"experiment": "Lipophilicity, log P of the compound", "format": "physicochemical", "conditions": "octanol/water"}, "Mus musculus [8]": {"system": "Mus musculus", "experiment": "Toxicity in Swiss Webster mouse at >24 mg/kg, ip", "format": "organism-based", "conditions": "in vivo", "procedure,_shortened": "as §4"}, "Culex quinquefasciatus [9]": {"system": "Culex quinquefasciatus", "experiment": "Mosquito Larvicidal activity against premethrin-resistant fourth instar Culex quinquefasciatus Marin after 24 hrs", "format": "functional", "procedure,_shortened": "(§5)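 Larvicidal test on fourth-instar Culex quinquefasciatus, using the susceptible CQ1 colony and the permethrin-resistant Marin colony, with 24 h exposure.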"}, "Culex quinquefasciatus [10]": {"system": "Culex quinquefasciatus", "experiment": "Mosquito Larvicidal activity against premethrin-susceptible fourth instar Culex quinquefasciatus CQ1 after 24 hrs", "format": "functional", "conditions": "CQ1, 24 h", "procedure,_shortened": "as §5"}, "Mus musculus [11]": {"system": "Mus musculus", "experiment": "Toxicity in Swiss Webster mouse at >36 mg/kg, ip", "format": "organism-based", "conditions": "in vivo", "procedure,_shortened": "as §4"}}, "data": [{"smiles": "O=C(/N=c1\\sccn1Cc1ccc(Cl)nc1)c1ccc(Cl)cc1", "values": [{"measurement": "Activity", "setting": "Musca domestica [1]", "value": 0, "unit": "%"}, {"measurement": "IC50", "setting": "[2]", "value": "> 30", "unit": "µM"}, {"measurement": "inhibition", "setting": "Drosophila", "value": 10, "unit": "%"}, {"measurement": "LD50", "setting": "Musca domestica [3]", "value": "> 10", "unit": "mg/kg"}]}, {"smiles": "N#C/N=C1\\SCCN1Cc1ccc(Cl)nc1", "note": "[THIACLOPRID]", "values": [{"measurement": "Activity", "setting": "Musca domestica [1]", "value": 19, "unit": "%"}, {"measurement": "LD50", "setting": "[4]", "value": 28, "unit": "mg/kg"}, {"measurement": "IC50", "setting": "[2]", "value": 0.0027, "unit": "µM"}, {"measurement": "LD50", "setting": "Musca domestica [3]", "value": "> 10", "unit": "mg/kg"}, {"measurement": "IC50", "setting": "[5]", "value": 0.86, "unit": "µM"}, {"measurement": "IC50", "setting": "[6]", "value": 0.011, "unit": "µM"}, {"measurement": "logP", "setting": "[7]", "value": 1.26}]}, {"smiles": "Clc1ccc(C(c2ccc(Cl)cc2)C(Cl)(Cl)Cl)cc1", "note": "[CHLOROPHENOTHANE]", "values": [{"measurement": "LD50", "setting": "Musca domestica [3]", "value": 14, "unit": "mg/kg"}]}, {"smiles": "O=C(/N=c1\\sccn1Cc1ccc(Cl)nc1)c1cnccn1", "values": [{"measurement": "Activity", "setting": "Mus musculus [8]", "value": 0, "unit": "%"}, {"measurement": "Activity", "setting": "Musca domestica [1]", "value": 0, "unit": "%"}, {"measurement": "LD50", "setting": "[4]", "value": "> 24", "unit": "mg/kg"}, {"measurement": "IC50", "setting": "[2]", "value": 0.0015, "unit": "µM"}, {"measurement": "LD50", "setting": "Musca domestica [3]", "value": "> 10", "unit": "mg/kg"}, {"measurement": "IC50", "setting": "[5]", "value": 0.9, "unit": "µM"}, {"measurement": "IC50", "setting": "[6]", "value": 0.72, "unit": "µM"}]}, {"smiles": "O=C(/N=c1\\sccn1Cc1ccc(Cl)nc1)C(F)(F)F", "values": [{"measurement": "LD50", "setting": "[4]", "value": "> 36", "unit": "mg/kg"}, {"measurement": "IC50", "setting": "[2]", "value": 0.0031, "unit": "µM"}, {"measurement": "LC50", "setting": "Culex quinquefasciatus [9]", "value": 0.024, "unit": "µg/mL"}, {"measurement": "LD50", "setting": "Musca domestica [3]", "value": 0.75, "unit": "mg/kg"}, {"measurement": "IC50", "setting": "[5]", "value": 0.5, "unit": "µM"}, {"measurement": "LC50", "setting": "Culex quinquefasciatus [10]", "value": 0.012, "unit": "µg/mL"}, {"measurement": "Activity", "setting": "Mus musculus [11]", "value": 0, "unit": "%"}, {"measurement": "IC50", "setting": "[6]", "value": 0.28, "unit": "µM"}]}, {"smiles": "ClC1=C(Cl)[C@]2(Cl)[C@@H]3[C@@H]4C[C@@H]([C@H]5O[C@@H]45)[C@@H]3[C@@]1(Cl)C2(Cl)Cl", "note": "[DIELDRIN]", "values": [{"measurement": "LD50", "setting": "Musca domestica [3]", "value": 0.75, "unit": "mg/kg"}]}, {"smiles": "O=C(/N=c1\\sccn1Cc1ccc(Cl)nc1)c1ccccc1", "values": [{"measurement": "Activity", "setting": "Musca domestica [1]", "value": 0, "unit": "%"}, {"measurement": "IC50", "setting": "[2]", "value": 0.121, "unit": "µM"}, {"measurement": "LD50", "setting": "Musca domestica [3]", "value": "> 10", "unit": "mg/kg"}]}, {"smiles": "O=C(/N=c1\\[nH]ccn1Cc1ccc(Cl)nc1)C(F)(F)F", "values": [{"measurement": "IC50", "setting": "[2]", "value": 0.0077, "unit": "µM"}, {"measurement": "LD50", "setting": "Musca domestica [3]", "value": "> 10", "unit": "mg/kg"}]}, {"smiles": "O=C(/N=c1\\sccn1Cc1ccc(Cl)nc1)c1cccnc1", "values": [{"measurement": "Activity", "setting": "Musca domestica [1]", "value": 0, "unit": "%"}, {"measurement": "IC50", "setting": "[2]", "value": 0.0048, "unit": "µM"}, {"measurement": "LD50", "setting": "Musca domestica [3]", "value": "> 10", "unit": "mg/kg"}]}, {"smiles": "CNC(=O)Oc1ccccc1OC(C)C", "note": "[PROPOXUR]", "values": [{"measurement": "LD50", "setting": "Musca domestica [3]", "value": 23, "unit": "mg/kg"}]}, {"smiles": "O=C(/N=c1\\sccn1Cc1ccc(Cl)nc1)c1ccncc1", "values": [{"measurement": "Activity", "setting": "Musca domestica [1]", "value": 0, "unit": "%"}, {"measurement": "IC50", "setting": "[2]", "value": 0.01, "unit": "µM"}, {"measurement": "LD50", "setting": "Musca domestica [3]", "value": "> 10", "unit": "mg/kg"}]}, {"smiles": "O=[N+]([O-])/N=C1\\NCCN1Cc1ccc(Cl)nc1", "note": "[IMIDACLOPRID]", "values": [{"measurement": "Activity", "setting": "Musca domestica [1]", "value": 0, "unit": "%"}, {"measurement": "LD50", "setting": "[4]", "value": 45, "unit": "mg/kg"}, {"measurement": "IC50", "setting": "[2]", "value": 0.0043, "unit": "µM"}, {"measurement": "LD50", "setting": "Musca domestica [3]", "value": "> 10", "unit": "mg/kg"}, {"measurement": "IC50", "setting": "[5]", "value": 2.6, "unit": "µM"}, {"measurement": "IC50", "setting": "[6]", "value": 0.0036, "unit": "µM"}]}, {"smiles": "CC1(C)C(C=C(Cl)Cl)C1C(=O)OCc1cccc(Oc2ccccc2)c1", "note": "(stereo unspecified) [PERMETHRIN]", "values": [{"measurement": "LC50", "setting": "Culex quinquefasciatus [9]", "value": 0.16, "unit": "µg/mL"}, {"measurement": "LC50", "setting": "Culex quinquefasciatus [10]", "value": 0.005, "unit": "µg/mL"}]}, {"smiles": "O=C(/N=c1\\sccn1Cc1ccc(Cl)nc1)c1ccc(Cl)nc1", "values": [{"measurement": "Activity", "setting": "Musca domestica [1]", "value": 0, "unit": "%"}, {"measurement": "IC50", "setting": "[2]", "value": 0.041, "unit": "µM"}, {"measurement": "LD50", "setting": "Musca domestica [3]", "value": "> 10", "unit": "mg/kg"}]}, {"smiles": "CCOP(=S)(OCC)Oc1nc(Cl)c(Cl)cc1Cl", "note": "[CHLORPYRIFOS]", "values": [{"measurement": "LD50", "setting": "Musca domestica [3]", "value": 2.1, "unit": "mg/kg"}]}, {"smiles": "O=C(/N=c1\\sccn1Cc1ccc(Cl)nc1)c1ccccn1", "values": [{"measurement": "Activity", "setting": "Musca domestica [1]", "value": 0, "unit": "%"}, {"measurement": "IC50", "setting": "[2]", "value": 0.013, "unit": "µM"}, {"measurement": "LD50", "setting": "Musca domestica [3]", "value": "> 10", "unit": "mg/kg"}]}, {"smiles": "CCOP(=S)(OCC)Oc1ccc([N+](=O)[O-])cc1", "note": "[PARATHION]", "values": [{"measurement": "LD50", "setting": "Musca domestica [3]", "value": 1.3, "unit": "mg/kg"}]}]}
